# Assay results taken from ChEMBL document CHEMBL4011658 (J Med Chem, 2017).
# Activity calls are given as the source filed them. The calls are words filed in the database; no cut-off is given here. Residues, ends and D or L forms follow the SMILES beside them. *: point of attachment. Boc = CC(C)(C)OC(=O)*
# What was measured:
# Cryptococcus neoformans [1] = assay: Antifungal activity against Cryptococcus neoformans ATCC 90113 after 70 to 74 hrs by alamar blue dye based CLSI method; type: functional
# SK-OV-3 = assay: Cytotoxicity against human SKOV3 cells assessed as reduction in cell viability after 48 hrs by neutral red uptake assay; type: cell-based; details: sk-ov-3, 48 h
# How it was run: (§1)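 Cells seeded at 25 000 per well and grown 24 h to confluence, then exposed to peptides up to 10 μg/mL for 48 h; viability by modified neutral red uptake; doxorubicin positive control, DMSO negative control.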
# SK-MEL = assay: Cytotoxicity against human SK-MEL cells assessed as reduction in cell viability after 48 hrs by neutral red uptake assay; type: cell-based; how it was run: as §1
# BT-549 = assay: Cytotoxicity against human BT549 cells assessed as reduction in cell viability after 48 hrs by neutral red uptake assay; type: cell-based; details: bt-549, 48 h; how it was run: as §1
# LLC-PK1 = assay: Cytotoxicity against pig LLC-PK1 cells assessed as reduction in cell viability after 48 hrs by neutral red uptake assay; type: cell-based, Sus scrofa; details: llc-pk1, 48 h; how it was run: as §1
# Vero = assay: Cytotoxicity against African green monkey Vero cells assessed as reduction in cell viability after 48 hrs by neutral red uptake assay; type: cell-based; details: chlorocebus sabaeus; how it was run: as §1
# [2] = Selectivity index, ratio of cytotoxicity against human SKOV3 cells to IC50 for Cryptococcus neoformans ATCC 90113; type: toxicity, cell-based; details: read-out: Selectivity Index
# [3] = Selectivity index, ratio of cytotoxicity against human SK-MEL cells to IC50 for Cryptococcus neoformans ATCC 90113; type: toxicity, cell-based; details: read-out: Selectivity Index
# [4] = Selectivity index, ratio of cytotoxicity against human BT549 cells to IC50 for Cryptococcus neoformans ATCC 90113; type: toxicity, cell-based; details: read-out: Selectivity Index
# [5] = Selectivity index, ratio of cytotoxicity against pig LLC-PK1 cells to IC50 for Cryptococcus neoformans ATCC 90113; type: toxicity, cell-based; details: read-out: Selectivity Index
# [6] = Selectivity index, ratio of cytotoxicity against African green monkey VERO cells to IC50 for Cryptococcus neoformans ATCC 90113; type: toxicity, cell-based; details: read-out: Selectivity Index
# Staphylococcus aureus [7] = assay: Antibacterial activity against Staphylococcus aureus ATCC 29213 after […] hrs by alamar blue dye based CLSI method; type: functional
# Staphylococcus aureus [8] = assay: Antibacterial activity against methicillin-resistant Staphylococcus aureus ATCC 33591 after 16 to 20 hrs by alamar blue dye based CLSI method; type: functional
# [9] = Selectivity index, ratio of cytotoxicity against human SKOV3 cells to IC50 for Staphylococcus aureus ATCC 29213; type: toxicity, cell-based; details: read-out: Selectivity Index
# How it was run: (§2)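 Selectivity index is the ratio CTX/IC50. For CTX, cells were seeded at 25 000 per well and grown 24 h, then exposed to peptide up to 10 μg/mL for 48 h, with viability by neutral red uptake. […] The inoculum was 5 × 10^5 CFU/mL, with OD530 read before and after incubation.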
# [10] = Selectivity index, ratio of cytotoxicity against human SK-MEL cells to IC50 for Staphylococcus aureus ATCC 29213; type: toxicity, cell-based; details: read-out: Selectivity Index; how it was run: as §2
# [11] = Selectivity index, ratio of cytotoxicity against human BT549 cells to IC50 for Staphylococcus aureus ATCC 29213; type: toxicity, cell-based; details: read-out: Selectivity Index; how it was run: as §2
# [12] = Selectivity index, ratio of cytotoxicity against pig LLC-PK1 cells to IC50 for Staphylococcus aureus ATCC 29213; type: toxicity, cell-based; details: read-out: Selectivity Index; how it was run: as §2
# [13] = Selectivity index, ratio of cytotoxicity against African green monkey VERO cells to IC50 for Staphylococcus aureus ATCC 29213; type: toxicity, cell-based; details: read-out: Selectivity Index; how it was run: as §2
# [14] = Selectivity index, ratio of cytotoxicity against human SKOV3 cells to IC50 for methicillin-resistant Staphylococcus aureus ATCC 33591; type: toxicity, cell-based; details: read-out: Selectivity Index
# How it was run: (§3)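 Selectivity index is the ratio CTX/IC50. For CTX, cells were seeded at 25 000 per well and grown 24 h, then given peptide up to 10 μg/mL for 48 h, with neutral red uptake read-out. […] OD530 was read before and after 16−20 h at 35 °C.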
# [15] = Selectivity index, ratio of cytotoxicity against human SK-MEL cells to IC50 for methicillin-resistant Staphylococcus aureus ATCC 33591; type: toxicity, cell-based; details: read-out: Selectivity Index; how it was run: as §3
# [16] = Selectivity index, ratio of cytotoxicity against human BT549 cells to IC50 for methicillin-resistant Staphylococcus aureus ATCC 33591; type: toxicity, cell-based; details: read-out: Selectivity Index; how it was run: as §3
# [17] = Selectivity index, ratio of cytotoxicity against pig LLC-PK1 cells to IC50 for methicillin-resistant Staphylococcus aureus ATCC 33591; type: toxicity, cell-based; details: read-out: Selectivity Index; how it was run: as §3
# [18] = Selectivity index, ratio of cytotoxicity against African green monkey VERO cells to IC50 for methicillin-resistant Staphylococcus aureus ATCC 33591; type: toxicity, cell-based; details: read-out: Selectivity Index; how it was run: as §3
# Escherichia coli = assay: Antibacterial activity against Escherichia coli ATCC 35218 after 16 to 20 hrs by alamar blue dye based CLSI method; type: functional
# Candida = assay: Antifungal activity against Candida; type: functional
# Aspergillus = assay: Antifungal activity against Aspergillus; type: functional
# Cryptococcus neoformans [19] = assay: Antifungal activity against Cryptococcus neoformans ATCC 350 after 70 to 74 hrs by alamar blue dye based CLSI method; type: functional
# Cryptococcus neoformans [20] = assay: Fungicidal activity against Cryptococcus neoformans ATCC 350 at 0.39 ug/ml up to 4 hrs by time kill assay; type: functional
# [21] = Metabolic stability of the compound assessed as trypsin (unknown origin)-mediated compound hydrolysis at compound to trypsin ratio of 100 to 0.5 after 2 hrs by RP-HPLC analysis; type: ADME; details: human
# How it was run: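 Peptide:trypsin 100:0.5 mol/mol in 0.1 M NH4CO3, 0.1 mM CaCl2, pH 8.3, shaken at 37 °C, 200 rpm; aliquot analysed by RP-HPLC, retention time and peak intensity compared with untreated peptide; 2 h sampling per results text.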
# Cryptococcus neoformans [22] = assay: Induction of membrane permeabilization in Cryptococcus neoformans ATCC 350 assessed as increase in propidium iodide uptake at 0.39 ug/ml after 1 hr by confocal microscopic analysis; type: functional
# Cryptococcus neoformans [23] = assay: Induction of membrane permeabilization in Cryptococcus neoformans ATCC 350 at 0.39 ug/ml after 1 hr using FITC labeled compound by confocal microscopic analysis; type: functional
# Cryptococcus neoformans [24] = assay: Induction of nuclear fragmentation in Cryptococcus neoformans ATCC 350 at 0.39 ug/ml after 1 hr by DAPI staining based confocal microscopic analysis; type: functional
# Cryptococcus neoformans [25] = assay: Induction of morphological changes in Cryptococcus neoformans ATCC 350 assessed as cell wall breakage at 0.39 ug/ml after 1 hr by uranyl acetate/lead acetate staining based scanning electron microscopic analysis; type: functional
# Cryptococcus neoformans [26] = assay: Disruption of cell wall membrane in Cryptococcus neoformans ATCC 350 at 0.39 ug/ml after 1 hr by uranyl acetate/lead acetate staining based transmission electron microscopic analysis; type: functional
# Cryptococcus neoformans [27] = assay: Disruption of plasma membrane in Cryptococcus neoformans ATCC 350 at 0.39 ug/ml after 1 hr by uranyl acetate/lead acetate staining based transmission electron microscopic analysis; type: functional
# Cryptococcus neoformans [28] = assay: Synergistic antifungal activity against Cryptococcus neoformans ATCC 350 in presence of fluconazole by checkerboard method; type: functional
# Cryptococcus neoformans [29] = assay: Synergistic antifungal activity against Cryptococcus neoformans ATCC 350 in presence of amphotericin B by checkerboard method; type: functional
# Cryptococcus neoformans [30] = assay: Synergistic antifungal activity against Cryptococcus neoformans ATCC 350 assessed as fold reduction in MIC in presence of fluconazole by checkerboard method relative to control; type: functional
# Cryptococcus neoformans [31] = assay: Synergistic antifungal activity against Cryptococcus neoformans ATCC 350 assessed as fold reduction in MIC in presence of amphotericin B by checkerboard method relative to control; type: functional
# Cryptococcus neoformans [32] = assay: Synergistic antifungal activity against Cryptococcus neoformans ATCC 350 assessed as fold reduction in fluconazole MIC by checkerboard method relative to fluconazole alone; type: functional
# Cryptococcus neoformans [33] = assay: Synergistic antifungal activity against Cryptococcus neoformans ATCC 350 assessed as fold reduction in amphotericin B MIC by checkerboard method relative to amphotericin B alone; type: functional
# Cryptococcus neoformans [34] = assay: Fungicidal activity against Cryptococcus neoformans ATCC 350 at antifungal MIC after 4 hrs by time kill assay; type: functional
# Cryptococcus neoformans [35] = assay: Induction of membrane permeabilization in Cryptococcus neoformans ATCC 350 after 1 hr using FITC labeled compound by confocal microscopic analysis; type: functional
smiles,measurement,setting,value
COC(=O)[C@H](Cc1c[nH]c(-c2ccc(-c3ccccc3)cc2)n1)NC(=O)[C@H](Cc1c[nH]c2ccccc12)NC(=O)[C@@H](N)Cc1c[nH]c(-c2ccc(-c3ccccc3)cc2)n1,IC50,Cryptococcus neoformans [1],0.35 µg/mL
same,MFC,Cryptococcus neoformans [1],0.63 µg/mL
same,MIC,Cryptococcus neoformans [1],0.63 µg/mL
same,Activity,SK-OV-3,> 10 µg/mL
same,Activity,SK-MEL,> 10 µg/mL
same,Activity,BT-549,> 10 µg/mL
same,Activity,LLC-PK1,> 10 µg/mL
same,Activity,Vero,> 10 µg/mL
same,selectivity ratio,[2],> 28.6
same,selectivity ratio,[3],> 28.6
same,selectivity ratio,[4],> 28.6
same,selectivity ratio,[5],> 28.6
same,selectivity ratio,[6],> 28.6
same,IC50,Staphylococcus aureus [7],2.56 µg/mL
same,MBC,Staphylococcus aureus [7],> 20 µg/mL
same,MIC,Staphylococcus aureus [7],> 20 µg/mL
same,IC50,Staphylococcus aureus [8],1.93 µg/mL
same,MBC,Staphylococcus aureus [8],10 µg/mL
same,MIC,Staphylococcus aureus [8],5 µg/mL
same,selectivity ratio,[9],> 3.9
same,selectivity ratio,[10],> 3.9
same,selectivity ratio,[11],> 3.9
same,selectivity ratio,[12],> 3.9
same,selectivity ratio,[13],> 3.9
same,selectivity ratio,[14],> 5.18
same,selectivity ratio,[15],> 5.18
same,selectivity ratio,[16],> 5.18
same,selectivity ratio,[17],> 5.18
same,selectivity ratio,[18],> 5.18
same,Activity,Escherichia coli,inactive
same,Activity,Candida,inactive
same,Activity,Aspergillus,inactive
same,MIC,Cryptococcus neoformans [19],0.44 µM
same,Activity,Cryptococcus neoformans [20],Active
same,Stability,[21],Stable
same,Activity,Cryptococcus neoformans [22],Active
same,Activity,Cryptococcus neoformans [23],Active
same,Activity,Cryptococcus neoformans [24],Active
same,Activity,Cryptococcus neoformans [25],Active
same,Activity,Cryptococcus neoformans [26],Active
same,Activity,Cryptococcus neoformans [27],Active
same,fractional inhibitory concentration index (FICI),Cryptococcus neoformans [28],0.308
same,fractional inhibitory concentration index (FICI),Cryptococcus neoformans [29],0.092
same,fold change (FC),Cryptococcus neoformans [30],16
same,fold change (FC),Cryptococcus neoformans [31],32
same,fold change (FC),Cryptococcus neoformans [32],4
same,fold change (FC),Cryptococcus neoformans [33],16
COC(=O)[C@H](Cc1c[nH]cn1)NC(=O)[C@H](Cc1c[nH]c2ccccc12)NC(=O)[C@H](Cc1c[nH]cn1)NC(=O)OC(C)(C)C (Boc-His-Trp-His-OMe),IC50,Cryptococcus neoformans [1],> 20 µg/mL
same,Activity,SK-OV-3,> 10 µg/mL
same,Activity,SK-MEL,> 10 µg/mL
same,Activity,BT-549,> 10 µg/mL
same,Activity,LLC-PK1,> 10 µg/mL
same,Activity,Vero,> 10 µg/mL
same,Activity,Escherichia coli,inactive
same,Activity,Candida,inactive
same,Activity,Aspergillus,inactive
same,Activity,Cryptococcus neoformans [34],inactive
N[C@@H](Cc1c[nH]c(-c2ccccc2)n1)C(=O)N[C@@H](Cc1c[nH]c2ccccc12)C(=O)N[C@@H](Cc1c[nH]c(-c2ccccc2)n1)C(=O)NCc1ccccc1,IC50,Cryptococcus neoformans [1],> 20 µg/mL
same,Activity,SK-OV-3,> 10 µg/mL
same,Activity,SK-MEL,> 10 µg/mL
same,Activity,BT-549,> 10 µg/mL
same,Activity,LLC-PK1,> 10 µg/mL
same,Activity,Vero,> 10 µg/mL
same,Activity,Escherichia coli,inactive
same,Activity,Candida,inactive
same,Activity,Aspergillus,inactive
same,Activity,Cryptococcus neoformans [35],inactive
